Experimental data gathered from unrelated publications.
Protocols differ between the studies behind these lines.
Target: MAP kinase-activated protein kinase 2 (MAPKAPK2, Homo sapiens, UniProt P49137)

SMILES | observed | method | concentration | remaining binding [%]
C[C@@H]1CN(c2ccc3ncc(-c4ccc5[nH]nc(C6CC6)c5c4)n3n2)C[C@H](C)O1 | binding | competition with immobilised ligand | 50 nM | 62
O=C(Nc1c[nH]nc1C(=O)NC1CCNCC1)c1cc(F)cc(F)c1 | binding | competition with immobilised ligand | 1 µM | 100
CN(C)c1nccc(-c2cnn3ncccc23)n1 | binding | – | 1 µM | 100
CNCc1ccccc1-c1csc([C@H](C)Nc2nc(C)nc3cc(OC)c(OC)cc23)c1 | cell-free assay | competition with immobilised ligand | 1 µM | 80
CNC(=O)[C@@H]1CC[C@@H](n2c(-c3ccc4cnccc4c3)nc3ccc(C(=O)NCc4cccc(C(N)=O)c4)cc32)C1 | binding | competition with immobilised ligand | 1 µM | 98
O=C(NCCCN1CCOCC1)c1ccc(Nc2nccc(-c3cc4ccccc4s3)n2)cc1 | binding | competition with immobilised ligand | 1 µM | 100
CN(CCCC(F)(F)F)c1nccc(-c2cnn3ncccc23)n1 | binding | – | 1 µM | 100
Nc1ncc2c(n1)-c1c([nH]c3ccc(C#CC4CC4)cc13)CCCC2 | binding | competition with immobilised ligand | 1 µM | 86
Cc1c[nH]c2nccc(Oc3c(F)cc(Nc4cc(Cl)nc(N)n4)cc3F)c12 | cell-free assay | competition with immobilised ligand | 0.1 µM | 100
c1cncc(-c2cccc(Nc3nccc(NC4CCCCC4)n3)c2)c1 | binding | competition with immobilised ligand | 10 µM | 100
O=C(NCCCN1CCOCC1)c1ccc(Nc2ncc(Cl)c(-c3ccc(Cl)s3)n2)cc1 | binding | competition with immobilised ligand | 1 µM | 100
c1cnn2ncc(-c3ccnc(N4CCC45COC5)n3)c2c1 | binding | – | 1 µM | 100
COc1cc(-c2cn(C3CCc4ccccc4N(CC(F)(F)F)C3=O)nn2)ccc1-n1ccc(C)n1 (centres unmarked) | cell-free assay | competition with immobilised ligand | 1 µM | 90
COc1ncc2cc3ccccc3nc2c1C#N | cell-free assay | competition with immobilised ligand | 5 µM | 100
CN(C)c1ncc(F)c(-c2cnn3ncccc23)n1 | binding | – | 1 µM | 100
COCCOc1nc(-c2ccc(Cl)nc2)nc2c1CN(C(=O)c1ncn3ccccc13)CC2 | cell-free assay | competition with immobilised ligand | 0.1 µM | 73
CC(C)(C)c1ccc(-c2nc(CBr)nn2-c2cccc(O)c2)cc1 | cell-free assay | competition with immobilised ligand | 10 µM | 100
COc1ccc2c(O[C@@H]3C[C@H]4C(=O)N[C@]5(C(=O)O)CC5/C=C\CCCCC[C@H](NC(=O)OC5CCCC5)C(=O)N4C3)cc(-c3csc(NC(=O)C(C)C)n3)nc2c1C (some centres unmarked) | cell-free assay | competition with immobilised ligand | 1 µM | 60
COc1cnc(Nc2cccc(S(N)(=O)=O)c2)nc1N1CCN(c2ccccc2)CC1 | binding | competition with immobilised ligand | 1 µM | 100
NS(=O)(=O)c1cc(NC(=O)Cc2ccccc2)ccc1Oc1cccc(Cl)c1 | cell-free assay | competition with immobilised ligand | 1 µM | 100
N[C@H]1CCN(c2nccc(-c3cnn4ncccc34)n2)C1 | binding | – | 1 µM | 39
O=C(c1ccc(Nc2nccc(-c3cc4ccccc4s3)n2)cc1)N1CCC(N2CCCC2)CC1 | binding | competition with immobilised ligand | 1 µM | 100
CN([C@@H]1CCc2c(CC(=O)O)c3ccccc3n2C1)S(=O)(=O)c1ccc(F)cc1 | cell-free assay | competition with immobilised ligand | 1 µM | 100
